Assay results reported in paper PMC6363533 (Biochemistry, 2018).
Marks after values point to notes of the source that are not given here.

B1: MMR: His-tagged recombinant β-antithrombin double mutant, Lys114 and Lys125 mutated to Met (protein)
chain: HGSPVDICTAKPRDIPMNPMCIYRSPEKKATEDEGSEQKIPEATNRRVWELSKANSRFATTFYQHLADSKNDNDNIFLSPLSISTAFAMTKLGACNDTLQQLMEVFKFDTISEMTSDQIHFFFAMLNCRLYRKAQKSSKLVSANRLFGDKSLTFNETYQDISELVYGAKLQPLDFKENAEQSRAAINKWVSNKTEGRITDVIPSEAINELTVLVLVNTIYFKGLWKSKFSPENTRKELFYKADGESCSASMMYQEGKFRYRRVAEGTQVLELPFKGDDITMVLILPKPEKSLAKVEKELTPEVLQEWLDELEEMMLVVHMPRFRIEDGFSLKEQLQDMGLVDLFSPEKSKLPGIVAEGRDDLYVSDAFHKAFLEVNEEGSEAAASTAVVIAGRSLNPNRVTFKANRPFLVFIREVPLNTIIFMGRVANPCVK
modifications: left off: His6, C-terminal, kept

Key:
[1] = molecular target: antithrombin; conditions: read-out: Kd of TNS binding to antithrombin; cited from earlier work
[2] = Rapid; type: binding; conditions: natural pentasaccharide; I 0.04, pH 6.0, 25°C; estimated based on factor Xa reactivity enhancements
[3] = molecular target: factor IXa (Homo sapiens, UniProt P00740); type: biochemical
Sequence of factor IXa (P00740 47-191 limits assumed): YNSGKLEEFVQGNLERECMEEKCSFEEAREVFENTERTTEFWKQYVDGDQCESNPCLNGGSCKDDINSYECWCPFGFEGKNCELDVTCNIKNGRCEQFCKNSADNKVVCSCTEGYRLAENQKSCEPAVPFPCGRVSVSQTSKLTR
Sequence of factor IXa (P00740 227-461 limits assumed): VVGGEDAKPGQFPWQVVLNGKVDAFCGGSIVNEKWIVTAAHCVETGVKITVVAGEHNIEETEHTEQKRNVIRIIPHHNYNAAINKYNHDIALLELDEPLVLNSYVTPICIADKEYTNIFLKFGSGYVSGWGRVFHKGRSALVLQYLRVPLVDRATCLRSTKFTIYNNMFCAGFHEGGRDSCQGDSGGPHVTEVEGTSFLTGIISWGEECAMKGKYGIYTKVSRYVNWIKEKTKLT

[4] = type: binding; conditions: read-out: KD,obs; natural pentasaccharide; I 0.04, pH 6.0, 25°C; measured directly at I 0.04 or calculated from the ionic strength dependence of KD,obs
Method in brief: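 Recombinant His-tagged antithrombin (~100 nM), expressed in Sf9 and Ni-NTA purified, was titrated with pentasaccharide at 25°C. Binding was followed by tryptophan fluorescence enhancement (ex 280 nm, em 340 nm). Stocks were diluted extensively. Data were fit by quadratic binding equation for KD and stoichiometry.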

[5] = molecular target: factor Xa (Homo sapiens, UniProt P00742); type: biochemical; conditions: natural pentasaccharide complex, 20 mM MES
Sequence of factor Xa (P00742 41-179 limits assumed): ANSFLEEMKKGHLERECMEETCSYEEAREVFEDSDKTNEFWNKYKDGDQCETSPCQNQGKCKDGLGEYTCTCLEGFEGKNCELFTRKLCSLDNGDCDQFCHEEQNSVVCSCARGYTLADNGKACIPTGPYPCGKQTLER
Sequence of factor Xa (P00742 235-488 limits assumed): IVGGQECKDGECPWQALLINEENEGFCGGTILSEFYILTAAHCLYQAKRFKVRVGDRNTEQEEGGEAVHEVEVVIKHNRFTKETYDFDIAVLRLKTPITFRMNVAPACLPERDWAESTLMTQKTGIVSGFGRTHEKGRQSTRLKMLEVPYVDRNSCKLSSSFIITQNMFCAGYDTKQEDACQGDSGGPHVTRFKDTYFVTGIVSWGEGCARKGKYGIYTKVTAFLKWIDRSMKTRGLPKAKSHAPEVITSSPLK

| Molecule | Kd [1] [µM] | 1/K2 [2] | kH FIXa, association rate constant of heparin-complexed antithrombin ([3]; natural pentasaccharide complex, 20 mM MES, 5 mM CaCl2, 0.1 % PEG 8000, pH 6.0, 25°C, ±S.E.) | kH FIXa, fractional wild-type value (in parentheses) ([3]; natural pentasaccharide complex, 20 mM MES, 5 mM CaCl2, pH 6.0, 25°C) | Heparin-activated reactivity with factor IXa, % of wild-type ([3]; saturating natural pentasaccharide, MES/Ca2+ pH 6 buffer) [%] | Kd [4] [µM] | kH FXa, association rate constant of heparin-complexed antithrombin ([5]; 5 mM CaCl2, 0.1 % PEG 8000, pH 6.0, 25°C, ±S.E.) | kH FXa, fractional wild-type value (in parentheses) ([5]; 5 mM CaCl2, pH 6.0, 25°C) |
| --- | --- | --- | --- | --- | --- | --- | --- | --- |
| Cc1ccc(Nc2ccc3cc(S(=O)(=O)O)ccc3c2)cc1 [TNS, 2-p-toluidinylnaphthalene-6-sulfonate] | > 10 |  |  |  |  |  |  |  |
| B1 |  | ~0.5^d | 3.0±0.1 × 10^2 M^−1s^−1 | 0.03 | 3 | 45 | 2.3±0.3 ×10^4 M^−1s^−1 | 0.30 |
